According to ChEMBL document CHEMBL1649452, “The chromosomal toxin gene yafQ is a determinant of multidrug tolerance for Escherichia coli growing in a biofilm” (2009):
Values after ≈ are worked out from the molar mass of the structure shown. Active and inactive are the calls of the source. The calls are words filed in the database; no cut-off is given here.

Key:
Escherichia coli [1] = experiment: Antimicrobial activity against yafQ gene-deficient Escherichia coli K-12 BW25113 by broth microdilution method; format: functional
Procedure, shortened: (§1)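 Broth microdilution MIC per CLSI protocol; wild-type and ΔyafQ strains from Keio collection, stored at −70°C in LB with 8% DMSO, cultured on LB agar at 37°C.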

Escherichia coli [2] = experiment: Antimicrobial activity against Escherichia coli K-12 BW25113 by broth microdilution method; format: functional; procedure, shortened: as §1
Escherichia coli [3] = experiment: Bactericidal activity against yafQ gene-deficient Escherichia coli K-12 BW25113 biofilm assessed as log reduction of viable cells after 24 hrs relative to wild-type Escherichia coli K-12 BW25113; format: functional
Procedure, shortened: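 Biofilms grown 24 h at 37°C, 125 rpm, 95% humidity on Calgary device pegs from ~1.0 × 10^7 CFU/ml inoculum (1.0 McFarland diluted 30-fold). After a saline rinse, biofilms went into twofold antibiotic dilutions, were rinsed twice, and sonicated 5 min in LB with 1% Tween 20. Survivors were counted on LB agar after ≥24 h at 37°C. Mean log killing compared with wild type; significance required ≥50-fold difference and non-overlapping SDs.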

Escherichia coli [4] = experiment: Bactericidal activity against yafQ gene-deficient Escherichia coli K-12 BW25113 stationary-phase planktonic cell assessed as log reduction of viable cells after 24 hrs; format: functional, organism-based
Procedure, shortened: (§2)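 Stationary-phase planktonic cells from LB grown 18–20 h at 225 rpm, 37°C, then pelleted and resuspended at 2× concentration in fresh medium. 100 μl cells added to 100 μl of 2× twofold antibiotic dilutions. Starting counts by viable plating. Recovery, dilution and counting as for biofilms (LB + 1% Tween 20, LB agar ≥24 h at 37°C); mean log killing calculated.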

Escherichia coli [5] = experiment: Bactericidal activity against Escherichia coli K-12 BW25113 stationary-phase planktonic cell assessed as log reduction of viable cells after 24 hrs; format: functional, organism-based; procedure, shortened: as §2
Escherichia coli [6] = experiment: Effect on survival of Escherichia coli K-12 BW25113 biofilm harboring pCA24N ptac::yafQ plasmid assessed as increase in cell survival after 24 hrs pretreated with 5 uM of IPTG for 4 hrs relative to wild-type Escherichia coli K-12 […]; format: functional
Procedure, shortened: (§3)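 Biofilms grown 24 h at 37°C, 125 rpm, 95% humidity on Calgary device pegs from ~1.0 × 10^7 CFU/ml inoculum. Strain carries IPTG-inducible pCA24N vector, grown with 30 μg/ml chloramphenicol. Biofilms were rinsed, then induced 4 h at 37°C, 125 rpm in LB with chloramphenicol and 5 μM IPTG before twofold antibiotic dilutions. Survivors were recovered by sonication in LB plus 1% Tween 20 and plated; mean log killing calculated.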

Escherichia coli [7] = experiment: Bactericidal activity against Escherichia coli K-12 BW25113 biofilm harboring pCA24N ptac::yafQ plasmid assessed as log reduction of viable cells after 24 hrs pretreated with 5 uM of IPTG for 4 hrs; format: functional, organism-based; procedure, shortened: as §3
Escherichia coli [8] = experiment: Bactericidal activity against yafQ gene-deficient Escherichia coli K-12 BW25113 biofilm assessed as log reduction of viable cells after 24 hrs; format: functional, organism-based
Procedure, shortened: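 Biofilms grown on the 96-peg polystyrene lid of a Calgary biofilm device. Inoculum was a 1.0 McFarland suspension diluted 30-fold in growth medium (~1.0 × 10^7 CFU/ml). Grown 24 h at 37°C, 125 rpm, 95% humidity, then saline-rinsed and exposed to twofold antibiotic dilutions. Rinsed twice, sonicated 5 min in LB + 1% Tween 20, plated on LB agar ≥24 h at 37°C. Mean log killing taken from viable counts.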

| Compound | MIC (Escherichia coli [1]) [µg/mL] | MIC (Escherichia coli [2]) [µg/mL] | FC (Escherichia coli [3]) | Activity (Escherichia coli [4]) | Activity (Escherichia coli [5]) | fold change (FC) (Escherichia coli [6]) | Activity (Escherichia coli [7]) | Activity (Escherichia coli [8]) |
| --- | --- | --- | --- | --- | --- | --- | --- | --- |
| Cc1nnc(SCC2=C(C(=O)O)N3C(=O)[C@@H](NC(=O)Cn4cnnn4)[C@H]3SC2)s1 [CEFAZOLIN] | 4 (≈ 8.8 µM) | 4 (≈ 8.8 µM) | 2400 | Active | Active | 10000 | inactive | – |
| C[C@H]1c2cccc(O)c2C(=O)C2=C(O)[C@]3(O)C(=O)C(C(N)=O)=C(O)[C@@H](N(C)C)[C@@H]3[C@@H](O)[C@@H]21.O [DOXYCYCLINE] | 3 | 4 | – | – | – | – | Active | Active |
| CO[C@H]1/C=C/O[C@@]2(C)Oc3c(C)c(O)c4c(O)c(c(/C=N/N5CCN(C)CC5)c(O)c4c3C2=O)NC(=O)/C(C)=C\C=C\[C@H](C)[C@H](O)[C@@H](C)[C@@H](O)[C@@H](C)[C@H](OC(C)=O)[C@@H]1C [RIFAMPIN] | 16 (≈ 19.4 µM) | 16 (≈ 19.4 µM) | – | – | – | – | Active | Active |
| NC[C@H]1O[C@H](O[C@H]2[C@H](O)[C@@H](O[C@H]3O[C@H](CO)[C@@H](O)[C@H](N)[C@H]3O)[C@H](N)C[C@@H]2N)[C@H](N)C[C@@H]1O [TOBRAMYCIN] | 2 (≈ 4.28 µM) | 1.5 (≈ 3.21 µM) | 760 | Active | Active | 3300 | inactive | – |
